Source: ChEMBL document CHEMBL4819034, “Tricyclic-Carbocyclic RORγt Inverse Agonists-Discovery of BMS-986313” (J Med Chem, 2021)

Experiments:
[1] = Metabolic stability in rat liver microsomes assessed as parent compound remaining; assay type: ADME, Microsome
Method in brief: (§1)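 Test compound at 0.5 μM initial concentration incubated with human, mouse or rat liver microsomes (protein 1 mg/mL). Metabolic stability reported as percent of parent compound remaining after incubation.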

[2] = molecular target: Cytochrome P450 2C19 (Homo sapiens, UniProt P33261); test: Inhibition of CYP2C19 (unknown origin); assay type: ADME
Sequence of Cytochrome P450 2C19 (P33261 whole entry): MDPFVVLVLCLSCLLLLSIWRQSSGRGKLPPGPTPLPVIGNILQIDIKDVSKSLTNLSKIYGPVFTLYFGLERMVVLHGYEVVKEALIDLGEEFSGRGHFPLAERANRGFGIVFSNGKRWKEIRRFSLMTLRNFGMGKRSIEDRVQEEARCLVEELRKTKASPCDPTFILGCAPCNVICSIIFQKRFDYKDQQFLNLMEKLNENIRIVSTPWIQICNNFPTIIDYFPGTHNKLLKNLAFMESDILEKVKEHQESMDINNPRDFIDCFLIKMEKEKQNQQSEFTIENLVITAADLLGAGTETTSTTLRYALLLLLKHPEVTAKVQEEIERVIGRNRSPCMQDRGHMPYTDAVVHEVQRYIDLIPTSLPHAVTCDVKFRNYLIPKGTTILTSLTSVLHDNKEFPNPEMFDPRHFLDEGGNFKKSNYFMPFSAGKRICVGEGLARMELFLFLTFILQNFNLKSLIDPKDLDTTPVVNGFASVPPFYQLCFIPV

[3] = Volume of distribution at steady state in mouse at 2 mg/kg, iv; assay type: ADME, organism-based; details: in vivo, read-out: Vdss
Method in brief: (§2)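 Single intravenous dose: mouse and rat 2 mg/kg, dog and cynomolgus 1 mg/kg. Steady-state volume of distribution was derived from the IV arm. Values are means from three or more animals.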

[4] = system: Mus musculus; test: Protection against recombinant human IL23-induced acanthosis C57BL/6 mouse model assessed as reduction in IL-17A mRNA levels at 6 mg/kg, po BID BID for 10 days by qRT-PCR analysis relative to control; assay type: functional; set-up: scale not given: the % may be the effect or the level left; details: time 10 day
Method in brief: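 In the IL-23 ear-injection model in C57BL/6 mice with BID oral dosing, ear tissue was collected from all animals at study end on day 10. IL-17A and IL-17F mRNA expression was quantified by qPCR and compared with the placebo arm.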

[5] = Clearance in cynomolgus monkey at 1 mg/kg, iv; assay type: ADME, organism-based, Macaca fascicularis; details: in vivo
Method in brief: (§3)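 Single-dose PK, IV and PO. Doses: mouse and rat 2 mg/kg IV / 4 mg/kg PO; dog and cyno 1 mg/kg IV, with 1 or 2 mg/kg PO.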

[6] = molecular target: Cytochrome P450 2C9 (Homo sapiens, UniProt P11712); test: Inhibition of CYP2C9 (unknown origin); assay type: ADME
Sequence of Cytochrome P450 2C9 (P11712 whole entry): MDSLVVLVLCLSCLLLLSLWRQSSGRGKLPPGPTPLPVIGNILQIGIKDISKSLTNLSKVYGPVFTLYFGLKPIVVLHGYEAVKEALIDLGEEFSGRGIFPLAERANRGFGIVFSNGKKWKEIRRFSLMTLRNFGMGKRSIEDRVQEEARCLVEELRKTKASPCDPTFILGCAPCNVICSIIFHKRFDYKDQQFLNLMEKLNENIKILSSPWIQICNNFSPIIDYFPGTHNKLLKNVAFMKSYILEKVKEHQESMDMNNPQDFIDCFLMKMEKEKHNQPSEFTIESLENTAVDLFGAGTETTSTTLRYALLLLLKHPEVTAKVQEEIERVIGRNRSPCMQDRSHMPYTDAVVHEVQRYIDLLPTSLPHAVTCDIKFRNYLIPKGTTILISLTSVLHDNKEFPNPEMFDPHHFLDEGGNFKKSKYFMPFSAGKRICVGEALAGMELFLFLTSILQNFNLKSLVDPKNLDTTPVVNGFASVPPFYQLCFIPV

[7] = Half life in dog liver microsomes; assay type: ADME, Canis lupus familiaris, Microsome
Method in brief: (§4)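 Liver microsome half-life (min) measured in human, mouse, rat, dog and cyno liver microsomes.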

[8] = molecular target: T1, Nuclear receptor ROR-alpha (Homo sapiens, UniProt P35398); test: Inverse agonist activity at Gal4-fused RORalpha (unknown origin)
T1 sequence (P35398 whole entry): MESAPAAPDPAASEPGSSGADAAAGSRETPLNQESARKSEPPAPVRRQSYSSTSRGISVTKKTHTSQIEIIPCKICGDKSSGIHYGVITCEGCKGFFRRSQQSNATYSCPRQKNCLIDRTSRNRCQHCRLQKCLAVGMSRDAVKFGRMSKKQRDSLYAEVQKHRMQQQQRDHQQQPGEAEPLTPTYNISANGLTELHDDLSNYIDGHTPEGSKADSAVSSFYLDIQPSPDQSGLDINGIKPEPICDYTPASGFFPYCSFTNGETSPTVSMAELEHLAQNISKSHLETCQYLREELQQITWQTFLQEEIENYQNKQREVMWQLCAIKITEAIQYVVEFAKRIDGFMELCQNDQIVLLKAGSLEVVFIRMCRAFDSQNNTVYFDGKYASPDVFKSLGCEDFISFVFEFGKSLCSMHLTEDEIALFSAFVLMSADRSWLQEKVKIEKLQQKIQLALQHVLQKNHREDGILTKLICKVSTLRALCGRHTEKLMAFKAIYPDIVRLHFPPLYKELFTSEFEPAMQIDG

[9] = Protein binding in human assessed as unbound fraction; assay type: ADME
[10] = system: Mus musculus; test: Protection against imiquimod-induced C57BL/6 mouse model of psoriasis assessed as reduction in IL-17F mRNA levels at 5 mg/kg, po BID for 7 days by RT-PCR analysis relative to control; assay type: functional; set-up: scale not given: the % may be the effect or the level left; details: time 7 day
[11] = Metabolic stability in mouse liver microsomes assessed as parent compound remaining; assay type: ADME, Microsome; method in brief: as §1
[12] = molecular target: Cytochrome P450 2D6 (Homo sapiens, UniProt P10635); test: Inhibition of CYP2D6 (unknown origin); assay type: ADME
Sequence of Cytochrome P450 2D6 (P10635 whole entry): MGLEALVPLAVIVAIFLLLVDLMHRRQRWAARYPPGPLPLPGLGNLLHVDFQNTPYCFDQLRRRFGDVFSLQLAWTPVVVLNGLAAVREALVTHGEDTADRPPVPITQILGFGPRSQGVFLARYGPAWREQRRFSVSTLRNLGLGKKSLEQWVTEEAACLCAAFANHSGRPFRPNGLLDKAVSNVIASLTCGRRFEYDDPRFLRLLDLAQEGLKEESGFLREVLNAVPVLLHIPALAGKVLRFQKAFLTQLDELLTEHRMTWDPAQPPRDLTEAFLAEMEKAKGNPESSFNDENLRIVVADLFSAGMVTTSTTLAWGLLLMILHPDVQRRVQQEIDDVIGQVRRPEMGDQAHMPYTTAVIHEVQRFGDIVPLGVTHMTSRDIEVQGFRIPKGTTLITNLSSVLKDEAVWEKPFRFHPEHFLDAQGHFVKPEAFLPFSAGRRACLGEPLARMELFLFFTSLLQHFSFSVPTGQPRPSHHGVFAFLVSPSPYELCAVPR

[13] = system: Mus musculus; test: Protection against recombinant human IL23-induced acanthosis C57BL/6 mouse model assessed as inhibition of ear thickening at 6 mg/kg, po BID for 10 days and measured every other day relative to control; assay type: functional; details: C57BL/6, po, 240 h, time 10 day
Method in brief: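 IL-23 ear-injection acanthosis model in C57BL/6 mice with BID oral dosing. Ear thickness % change was recorded every other day, before each next injection, from a day 0 baseline. Inhibition of ear thickening was calculated against the placebo arm from the area under the curve over the study duration.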

[14] = molecular target: T2, Nuclear receptor ROR-beta (Homo sapiens, UniProt Q92753); test: Inverse agonist activity at Gal4-fused RORbeta (unknown origin)
T2 sequence (Q92753 whole entry): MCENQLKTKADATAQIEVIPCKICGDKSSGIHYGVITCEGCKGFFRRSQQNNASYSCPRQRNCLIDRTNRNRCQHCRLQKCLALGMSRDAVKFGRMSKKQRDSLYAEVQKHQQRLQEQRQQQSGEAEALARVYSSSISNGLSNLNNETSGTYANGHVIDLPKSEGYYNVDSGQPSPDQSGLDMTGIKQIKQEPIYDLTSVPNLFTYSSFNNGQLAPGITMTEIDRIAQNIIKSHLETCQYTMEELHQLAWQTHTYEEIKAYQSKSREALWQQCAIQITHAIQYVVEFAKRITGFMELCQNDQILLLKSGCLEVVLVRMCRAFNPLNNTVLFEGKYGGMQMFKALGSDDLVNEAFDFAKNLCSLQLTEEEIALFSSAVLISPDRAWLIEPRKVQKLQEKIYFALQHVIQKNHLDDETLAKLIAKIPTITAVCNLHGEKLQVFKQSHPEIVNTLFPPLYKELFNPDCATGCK

[15] = system: Mus musculus; test: Protection against imiquimod-induced C57BL/6 mouse model of psoriasis assessed as inhibition of skin thickening at 20 mg/kg, po BID for 7 days and measured every day for 8 days relative to control; assay type: functional; details: C57BL/6, po, 168 h, time 7 day
[16] = Volume of distribution at steady state in cynomolgus monkey at 1 mg/kg, iv; assay type: ADME, organism-based, Macaca fascicularis; details: in vivo, read-out: Vdss; method in brief: as §2
[17] = Clearance in dog at 1 mg/kg, iv; assay type: ADME, organism-based, Canis lupus familiaris; details: in vivo; method in brief: as §3
[18] = Cmax in dog at 2 mg/kg, po; assay type: ADME, organism-based, Canis lupus familiaris; set-up: route oral, dose 2 mg/kg; details: in vivo; method in brief: as §3
[19] = Cmax in mouse at 4 mg/kg, po; assay type: ADME, organism-based; set-up: route oral, dose 4 mg/kg; details: in vivo; method in brief: as §3
[20] = AUC (0 to 24 hrs) in mouse at 4 mg/kg, po; assay type: ADME, organism-based; set-up: time < 24 hr, route oral, dose 4 mg/kg; details: in vivo
[21] = system: Mus musculus; test: Protection against imiquimod-induced C57BL/6 mouse model of psoriasis assessed as change in skin thickness at 5 mg/kg, po BID for 7 days and measured every day for 8 days relative to control; assay type: functional; details: time 7 day
[22] = Protein binding in mouse assessed as unbound fraction; assay type: ADME
[23] = Metabolic stability in human liver microsomes assessed as parent compound remaining; assay type: ADME, Microsome; method in brief: as §1
[24] = Permeability across apical to basolateral membrane in human Caco-2 cells; assay type: ADME, cell-based; details: read-out: permeability
Method in brief: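 Caco-2 monolayer permeability, apical-to-basolateral direction (Pc, nm/s). An efflux ratio is also reported.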

[25] = Volume of distribution at steady state in dog at 1 mg/kg, iv; assay type: ADME, organism-based, Canis lupus familiaris; details: in vivo, read-out: Vdss; method in brief: as §2
[26] = Half life in human liver microsomes; assay type: ADME, Microsome; method in brief: as §4

CC(C)(O)C(=O)N[C@@H]1CC[C@@]2(S(=O)(=O)c3ccc(F)cc3)c3ccc(C(F)(C(F)(F)F)C(F)(F)F)cc3CC[C@@H]12
Stabilty [1]: 100%
IC50 [2]: 19 µM
Vd [3]: 3 L/kg
Activity [4]: 64.9%
clearance [5]: 2.7 mL/min/kg
IC50 [6]: 12 µM
half-life [7]: 2 h
EC50 [8]: > 10 µM
fraction unbound [9]: 0.005
Activity [10]: 79.2%
Stabilty [11]: 92%
IC50 [12]: 20 µM
inhibition in vivo at 6 mg/kg [13]: 43.4%
EC50 [14]: > 10 µM
inhibition in vivo at 20 mg/kg [15]: 57.7%
Vd [16]: 2.7 L/kg
clearance [17]: 0.8 mL/min/kg
Cmax [18]: 1300 nM
Cmax [19]: 2200 nM
AUC(0-t) at 24 h [20]: 33.2 µM·h
Activity [21]: 67.2%
fraction unbound [22]: 0.006
Stabilty [23]: 100%
Papp A→B [24]: 10.6 ×10⁻⁶ cm/s
Vd [25]: 3.2 L/kg
half-life [26]: 2 h
